In ChEMBL document CHEMBL1123337, “Synthesis and antiinflammatory/analgesic activities of 11H-dibenzo[b, e,][1,4]dioxepinacetic acids” (J Med Chem, 1986):

Experiments:
Assay type in all cases: functional
[1] = system: Rattus norvegicus; assay: Antiinflammatory activity was evaluated by the inhibition of rat carrageenan foot edema (CFE) assay at the dose of 1 mg/kg
How it was run: (§1)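 Rats, six per dose. Oral dosing 1 h before carrageenan injection, as a suspension in 0.25% (w/v) agar in water, 3.0 mL per animal. Hindpaw volume read by mercury displacement just after injection and 3 h later. Percent inhibition of mean swelling relative to vehicle controls; unpaired Student's t test.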

[2] = system: Mus musculus; assay: Analgesic activity determined by its ability to inhibit phenylbenzoquinone (PBQ, ip) induced abdominal writhing at dose of 30 mg/kg; settings: Abdomen
How it was run: (§2)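 Male CD mice, 18–22 g, groups of 10, fasted overnight. Dosed orally in 1% methylcellulose 60 min before ip phenylbenzoquinone (2 mg/kg, 0.02% aqueous). Writhes (abdominal contractions, lordosis, hindlimb extension) counted over 10 min, starting 5 min after PBQ. Group means and standard errors taken; percent inhibition calculated against vehicle controls.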

[3] = system: Rattus norvegicus; assay: Antiinflammatory activity was evaluated by the inhibition of rat carrageenan foot edema (CFE) assay at the dose of 10 mg/kg; how it was run: as §1
[4] = system: Rattus norvegicus; assay: Antiinflammatory activity was evaluated by the inhibition of rat carrageenan foot edema (CFE) assay at the dose of 3 mg/kg; how it was run: as §1
[5] = system: Rattus norvegicus; assay: Gastric haemorrhage at the dose of 10 mg/kg expressed as the number of rats with lesions per 6 number of rats
How it was run: (§3)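 Male Sprague-Dawley rats, 120–200 g, six per group, weight-sorted and fasted overnight. Given orally as a suspension in 0.5% methocal. Killed by CO2 4 h later. Stomachs everted and washed, and mucosal lesions counted visually under 3× magnification. Scored as rats with lesions per total, with lesions per animal.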

[6] = system: Rattus norvegicus; assay: Gastric haemorrhage at the dose of 30 mg/kg expressed as the number of rats with lesions per 6 number of rats (lesions per animal=1.7); how it was run: as §3
[7] = system: Rattus norvegicus; assay: Compound was evaluated for the effective dose required for the inhibition of rat carrageenan foot edema (CFE) assay
[8] = system: Rattus norvegicus; assay: Gastric haemorrhage at the dose of 30 mg/kg expressed as the number of rats with lesions per 6 number of rats; how it was run: as §3
[9] = system: Mus musculus; assay: Analgesic activity determined by its ability to inhibit phenylbenzoquinone (PBQ, ip) induced abdominal writhing at dose of 3 mg/kg; settings: Abdomen; how it was run: as §2
[10] = system: Rattus norvegicus; assay: Gastric haemorrhage at the dose of 10 mg/kg expressed as the number of rats with lesions per 6 number of rats (lesions per animal=4.2); how it was run: as §3
[11] = system: Mus musculus; assay: Analgesic activity determined by its ability to inhibit phenylbenzoquinone (PBQ, ip) induced abdominal writhing at dose of 10 mg/kg; settings: Abdomen; how it was run: as §2

Structure (SMILES) | inhibition in vivo at 1 mg/kg [1] [%] | inhibition in vivo at 30 mg/kg [2] [%] | inhibition in vivo at 10 mg/kg [3] [%] | inhibition in vivo at 3 mg/kg [4] [%] | further results
O=C(O)Cc1ccc2c(c1)Oc1ccccc1CO2 | 24 | 26 | 40 | 10 | –
COC(=O)C(C)c1ccc2c(c1)Oc1ccccc1CO2 (stereo not drawn) | 23 | – | 56 | 32 | No. of rats with lesions [5]: 0; No. of rats with lesions [6]: 5
COc1ccc2c(c1)c(CC(=O)O)c(C)n2C(=O)c1ccc(Cl)cc1 [INDOMETHACIN] | 33 | – | 67 | 56 | –
CC(CO)c1ccc2c(c1)Oc1ccccc1CO2 (stereo not drawn) | 9 | – | 45 | 19 | –
O=C(O)Cc1ccc2c(c1)OCc1ccccc1C2=O [OXEPINAC] | – | – | – | – | ED50 [7]: 3.7 mg/kg
CC(C(=O)O)c1ccc2c(c1)Oc1ccccc1CO2 (stereo not drawn) | 21 | 91 | 42 | 27 | No. of rats with lesions [8]: 6; inhibition in vivo at 3 mg/kg [9]: 38%; No. of rats with lesions [10]: 5; inhibition in vivo at 10 mg/kg [11]: 70%
O=C(O)Cc1ccc2c(c1)Oc1cc(Cl)ccc1CO2 | 11 | 26 | 5 | 19 | –
O=C(O)Cc1ccc2c(c1)Oc1ccc(Cl)cc1CO2 | 21 | 82 | 28 | 23 | –
CCC(=O)OC(C)OC(=O)C(C)c1ccc2c(c1)Oc1ccccc1CO2 (stereo not drawn) | 6 | – | 12 | 15 | –
CC(=O)NCCOC(=O)C(C)c1ccc2c(c1)Oc1ccccc1CO2 (stereo not drawn) | 7 | – | 28 | 15 | –
O=C(O)Cc1ccc2c(c1)OCc1ccccc1O2 | 28 | – | 49 | 53 | –
O=C(O)Cc1ccc2c(c1)Oc1ccccc1OC2 | – | – | 5 | 6 | –
Cc1cc(CC(=O)O)n(C)c1C(=O)c1ccc(Cl)cc1 [ZOMEPIRAC] | 61 | 91 | – | 82 | –
CC(C(=O)O)c1ccc2c(c1)OCc1ccccc1O2 (stereo not drawn) | 43 | 70 | 43 | 45 | –
CC(=O)Nc1ccc2c(c1)COc1ccc(CC(=O)O)cc1O2 | 35 | -55 | 23 | 16 | –
O=C(O)Cc1ccc2c(c1)COc1ccccc1O2 | 12 | 37 | 16 | 9 | –
